Test results reported in article PMC11097374 (ACS Omega, 2024).

Columns and labels:
[1] = test system: Wi-38 normal human lung fibroblast cells; experiment: MTT assay against normal human cell line; assay type: cell-based; conditions: for IC50: Homo sapiens, WI-38, 72 h, read-out: Wi-38 IC50; for Wi-38 IC100: MTT, 72 h, SI calls it EC100, dose at 100% cell viability, mean ± SEM
How it was run: (§1)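 Cytotoxicity by MTT, run side by side on MCF-7 and MDA-MB231 breast cancer cells and Wi-38 normal human fibroblasts, with doxorubicin as reference. IC50 was determined for each line, and IC100 also on Wi-38. Selectivity indices express selectivity toward each breast cancer line over the normal Wi-38 cells.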

[2] = test system: MCF-7 cells; experiment: MTT assay against human breast cancer cell line MCF-7; assay type: cell-based; conditions: for IC50: Homo sapiens, MCF7, 72 h, read-out: MCF-7 IC50; for MCF-7 SI (selectivity index): over Wi-38 normal cells; for cytotoxicity compared to doxorubicin: MTT, cell line not given, fits MCF-7 IC50 values; for fold reduction of potency and selectivity relative to 18: MCF-7, bromo replaced by chloro or nitro
How it was run: as §1

[3] = test system: MDA-MB 231 cells; experiment: MTT assay against human breast cancer cell line MDA-MB 231; assay type: cell-based; conditions: for IC50: Homo sapiens, MDA-MB-231, 72 h, read-out: MDA-MB 231 IC50; for MDA-MB 231 SI (selectivity index): over Wi-38 normal cells
How it was run: as §1

[4] = test system: MCF-7 cells; experiment: Annexin V-FITC/PI double staining apoptosis assay; assay type: cell-based, human; conditions: MCF-7, 24 h treatment with IC50
[5] = test system: calf thymus DNA (ctDNA); experiment: DNA damage by terbium; assay type: biochemical; conditions: 24 h incubation, Tb fluorescence 545 nm
[6] = test system: MCF-7 cells; experiment: MCF-7 cell cycle analysis by flow cytometry; assay type: cell-based, human; conditions: MCF-7, 24 h treatment with IC50

CC(=O)Nc1c(N)nc(S)[nH]c1=O [Compound 3, N-(4-amino-2-mercapto-6-oxo-1,6-dihydropyrimidin-5-yl)acetamide]
IC50 [1]: 1340 ± 72 nM
Wi-38 IC100 [1]: 0.103 ± 0.045 µM
IC50 [2]: 832 ± 48 nM
MCF-7 SI (selectivity index) [2]: 1.615
IC50 [3]: 1440 ± 255 nM
MDA-MB 231 SI (selectivity index) [3]: 0.930

CCOC(=O)CSc1nc(N)c(NC(C)=O)c(=O)[nH]1 [Compound 4, Ethyl 2-((5-Acetamido-4-amino-6-Oxo-1,6-dihydropyrimidin-2-yl)thio)acetate]
IC50 [1]: 852 ± 11 nM
Wi-38 IC100 [1]: 0.352 ± 0.012 µM
IC50 [2]: 266 ± 15 nM
MCF-7 SI (selectivity index) [2]: 3.203
IC50 [3]: 840 ± 50 nM
MDA-MB 231 SI (selectivity index) [3]: 1.014

CC(=O)Nc1c(N)nc(SCC(=O)NN)[nH]c1=O [Compound 5, N-(4-amino-2-((2-hydrazinyl-2-oxoethyl)thio)-6-oxo-1,6-dihydropyrimidin-5-yl)acetamide]
IC50 [1]: 801 ± 31 nM
Wi-38 IC100 [1]: 0.240 ± 0.003 µM
IC50 [2]: 50 ± 8 nM
cytotoxicity compared to doxorubicin [2]: surpassed doxorubicin
MCF-7 SI (selectivity index) [2]: 16.02
IC50 [3]: 826 ± 46 nM
MDA-MB 231 SI (selectivity index) [3]: 0.969
early apoptosis [4]: 29.11%
late apoptosis [4]: 17.64%
total cell death (apoptosis induction) ([4]; control 0.73%): 46.75%
necrotic cells ([4]; control 1.34%): 5.39%
LOD (minimum concentration inducing detectable DNA damage) [5]: 10.64 nM
LOQ [5]: 35.48 nM
cell cycle distribution compared to untreated cells [6]: increased DNA content during S

CC(=O)Nc1c(N)nc(SCC(=O)N/N=C/c2ccc(Cl)cc2)[nH]c1=O [Compound 6, (E)-N-(4-amino-2-((2-(2-(4-chlorobenzylidene)hydrazinyl)-2-oxoethyl)thio)-6-oxo-1,6-dihydropyrimidin-5-yl)acetamide]
IC50 [1]: 692 ± 64 nM
Wi-38 IC100 [1]: 0.037 ± 0.007 µM
IC50 [2]: 445 ± 15 nM
MCF-7 SI (selectivity index) [2]: 1.555
IC50 [3]: 681 ± 29 nM
MDA-MB 231 SI (selectivity index) [3]: 1.016

CC(=O)Nc1c(N)nc(SCC(=O)N/N=C/c2ccc(Br)cc2)[nH]c1=O [Compound 7, (E)-N-(4-amino-2-((2-(2-(4-bromobenzylidene)hydrazinyl)-2-oxoethyl)thio)-6-oxo-1,6-dihydropyrimidin-5-yl)acetamide]
IC50 [1]: 408 ± 81 nM
Wi-38 IC100 [1]: 0.232 ± 0.003 µM
IC50 [2]: 167 ± 40 nM
cytotoxicity compared to doxorubicin [2]: surpassed doxorubicin
IC50 [3]: 616 ± 20 nM
MDA-MB 231 SI (selectivity index) [3]: 0.662

CC(=O)Nc1c(N)nc(SCC(=O)N/N=C/c2ccc([N+](=O)[O-])cc2)[nH]c1=O [Compound 8, (E)-N-(4-amino-2-((2-(2-(4-nitrobenzylidene)hydrazinyl)-2-oxoethyl)thio)-6-oxo-1,6-dihydropyrimidin-5-yl)acetamide]
IC50 [1]: 713 ± 44 nM
Wi-38 IC100 [1]: 0.491 ± 0.084 µM
IC50 [2]: 146 ± 11 nM
cytotoxicity compared to doxorubicin [2]: surpassed doxorubicin
MCF-7 SI (selectivity index) [2]: 4.883
IC50 [3]: 583 ± 20 nM
MDA-MB 231 SI (selectivity index) [3]: 1.222
LOD (minimum concentration inducing detectable DNA damage) [5]: 30.03 nM
LOQ [5]: 100.12 nM

COc1ccc(/C=N/NC(=O)CSc2nc(N)c(NC(C)=O)c(=O)[nH]2)cc1 [Compound 9, (E)-N-(4-amino-2-((2-(2-(4-methoxybenzylidene)hydrazinyl)-2-oxoethyl)thio)-6-oxo-1,6-dihydropyrimidin-5-yl)acetamide]
IC50 [1]: 1050 ± 25 nM
Wi-38 IC100 [1]: 0.424 ± 0.020 µM
IC50 [2]: 217 ± 16 nM
MCF-7 SI (selectivity index) [2]: 4.820
IC50 [3]: 683 ± 1 nM
MDA-MB 231 SI (selectivity index) [3]: 1.531

CC(=O)Nc1c(N)nc(SCC(=O)N/N=C/c2ccccc2O)[nH]c1=O [Compound 10, (E)-N-(4-amino-2-((2-(2-(2-hydroxybenzylidene)hydrazinyl)-2-oxoethyl)thio)-6-oxo-1,6-dihydropyrimidin-5-yl)acetamide]
IC50 [1]: 501 ± 49 nM
Wi-38 IC100 [1]: 0.241 ± 0.037 µM
IC50 [2]: 102 ± 1 nM
cytotoxicity compared to doxorubicin [2]: surpassed doxorubicin
MCF-7 SI (selectivity index) [2]: 4.911
IC50 [3]: 590 ± 49 nM
MDA-MB 231 SI (selectivity index) [3]: 0.849

Cc1cc(=O)n2c(C)n[nH]c2n1 [Compound 14, 3,7-Dimethyl-1,2,4-triazolo[4,3-a]pyrimidin-5(1H)-one]
IC50 [1]: 1510 ± 41 nM
Wi-38 IC100 [1]: 0.206 ± 0.014 µM
IC50 [2]: 292 ± 10 nM
MCF-7 SI (selectivity index) [2]: 5.157
IC50 [3]: 1260 ± 52 nM
MDA-MB 231 SI (selectivity index) [3]: 1.200

COC(=O)Cn1nc(C)n2c(=O)cc(C)nc12 [Compound 15, Methyl 2-(3,7-dimethyl-5-oxo-1,2,4-triazolo[4,3-a]pyrimidin-1(5H)-yl)acetate]
IC50 [1]: 1170 ± 22 nM
Wi-38 IC100 [1]: 0.237 ± 0.017 µM
IC50 [2]: 617 ± 29 nM
MCF-7 SI (selectivity index) [2]: 1.894
IC50 [3]: 1280 ± 56 nM
MDA-MB 231 SI (selectivity index) [3]: 0.912

Cc1cc(=O)n2c(C)nn(CC(=O)NN)c2n1 [Compound 16, 2-(3,7-Dimethyl-5-oxo-1,2,4-triazolo[4,3-a]pyrimidin-1(5H)-yl)acetohydrazide]
IC50 [1]: 978 ± 13 nM
Wi-38 IC100 [1]: 0.115 ± 0.033 µM
IC50 [2]: 544 ± 8 nM
MCF-7 SI (selectivity index) [2]: 1.797
IC50 [3]: 1128 ± 2 nM
MDA-MB 231 SI (selectivity index) [3]: 0.867

Cc1cc(=O)n2c(C)nn(CC(=O)N/N=C/c3ccc(Cl)cc3)c2n1 [Compound 17, (E)-N′-(4-chlorobenzylidene)-2-(3,7-dimethyl-5-oxo-1,2,4-triazolo[4,3-a]pyrimidin-1(5H)-yl)acetohydrazide]
IC50 [1]: 593 ± 24 nM
Wi-38 IC100 [1]: 0.124 ± 0.034 µM
IC50 [2]: 403 ± 62 nM
fold reduction of potency and selectivity relative to 18 [2]: 5 fold
MCF-7 SI (selectivity index) [2]: 1.471
IC50 [3]: 632 ± 29 nM
MDA-MB 231 SI (selectivity index) [3]: 0.938

Cc1cc(=O)n2c(C)nn(CC(=O)N/N=C/c3ccc(Br)cc3)c2n1 [Compound 18, (E)-N′-(4-bromobenzylidene)-2-(3,7-dimethyl-5-oxo-1,2,4-triazolo[4,3-a]pyrimidin-1(5H)-yl)acetohydrazide]
IC50 [1]: 593 ± 5 nM
Wi-38 IC100 [1]: 0.111 ± 0.005 µM
IC50 [2]: 42 ± 9 nM
cytotoxicity compared to doxorubicin [2]: surpassed doxorubicin
MCF-7 SI (selectivity index) [2]: 14.119
IC50 [3]: 559 ± 29 nM
MDA-MB 231 SI (selectivity index) [3]: 1.060

Cc1cc(=O)n2c(C)nn(CC(=O)N/N=C/c3ccc([N+](=O)[O-])cc3)c2n1 [Compound 19, (E)-N′-(4-nitrobenzylidene)-2-(3,7-dimethyl-5-oxo-1,2,4-triazolo[4,3-a]pyrimidin-1(5H)-yl)acetohydrazide]
IC50 [1]: 612 ± 34 nM
Wi-38 IC100 [1]: 0.329 ± 0.031 µM
IC50 [2]: 201 ± 39 nM
fold reduction of potency and selectivity relative to 18 [2]: 10 fold
MCF-7 SI (selectivity index) [2]: 3.044
IC50 [3]: 820 ± 90 nM
MDA-MB 231 SI (selectivity index) [3]: 0.746

COc1ccc(/C=N/NC(=O)Cn2nc(C)n3c(=O)cc(C)nc23)cc1 [Compound 20, (E)-N′-(4-methoxybenzylidene)-2-(3,7-dimethyl-5-oxo-1,2,4-triazolo[4,3-a]pyrimidin-1(5H)-yl)acetohydrazide]
IC50 [1]: 723 ± 20 nM
Wi-38 IC100 [1]: 0.280 ± 0.037 µM
IC50 [2]: 334 ± 20 nM
IC50 [3]: 856 ± 19 nM
MDA-MB 231 SI (selectivity index) [3]: 0.844

Cc1cc(=O)n2c(C)nn(CC(=O)N/N=C/c3ccccc3O)c2n1 [Compound 21, (E)-N′-(2-hydroxybenzylidene)-2-(3,7-dimethyl-5-oxo-1,2,4-triazolo[4,3-a]pyrimidin-1(5H)-yl)acetohydrazide]
IC50 [1]: 518 ± 8 nM
Wi-38 IC100 [1]: 0.269 ± 0.026 µM
IC50 [2]: 52 ± 10 nM
cytotoxicity compared to doxorubicin [2]: surpassed doxorubicin
MCF-7 SI (selectivity index) [2]: 9.961
IC50 [3]: 697 ± 24 nM
MDA-MB 231 SI (selectivity index) [3]: 0.743

COc1cccc2c1C(=O)c1c(O)c3c(c(O)c1C2=O)C[C@@](O)(C(=O)CO)C[C@@H]3O[C@H]1C[C@H](N)[C@H](O)[C@H](C)O1 [DOX., doxorubicin, reference compound]
IC50 [1]: 322 ± 25 nM
Wi-38 IC100 [1]: 0.119 ± 0.005 µM
IC50 [2]: 198 ± 11 nM
MCF-7 SI (selectivity index) [2]: 1.626
IC50 [3]: 487 ± 18 nM
MDA-MB 231 SI (selectivity index) [3]: 0.661
LOD (minimum concentration inducing detectable DNA damage) [5]: 0.76 nM
LOQ [5]: 2.56 nM
